From ChEMBL document CHEMBL1629643, “Naturally occurring Class A ss-lactamases from the Burkholderia cepacia complex” (Antimicrob Agents Chemother, 2009) come the findings set out here.

The test system of data set [1] is Burkholderia cenocepacia. Description: Antimicrobial activity against Burkholderia cenocepacia 07-34 expressing beta-lactamase PenB1. The format is functional. A digest of the protocol:
(§1)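 MICs measured by broth microdilution and by Etest on clinical B. cenocepacia isolates grown for 18 h in Trypticase soy broth (30°C and 37°C). Susceptibility was read against CLSI guidelines.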

Data set [2] has as its system Burkholderia cenocepacia. Description: Antimicrobial activity against Burkholderia cenocepacia 09-54 expressing beta-lactamase PenB2. The format is functional. A digest of the protocol: as §1
Data set [3] concerns Burkholderia cenocepacia. The data set can be described thus: Antimicrobial activity against Burkholderia cenocepacia 212 expressing beta-lactamase PenB3. Type of data set: functional. A digest of the protocol: as §1
Data set [4] relates to Burkholderia cenocepacia. Description: Antimicrobial activity against Burkholderia cenocepacia 5007902 expressing beta-lactamase PenB4. Type of data set: functional. A digest of the protocol: as §1
In data set [5] the test system is Escherichia coli. The data set can be described thus: Antimicrobial activity against Escherichia coli TOP10 harboring beta-lactamase PenB1. The format is functional. In outline: (§2)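 MICs by broth microdilution and Etest, interpreted per CLSI guidelines. Strains tested were host E. coli TOP10, and TOP10 carrying pBcSau13 (pBK-CMV vector, kanamycin-resistant) holding a Sau3AI fragment of B. cenocepacia 212 DNA that encodes PenB1.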

Data set [6] relates to Escherichia coli. Description: Antimicrobial activity against Escherichia coli TOP10. The format is functional. A digest of the protocol: as §2
Substrate in data set [7]: CC(=O)OCC1=C(C(=O)O)N2C(=O)[C@@H](NC(=O)Cc3cccs3)[C@H]2SC1
The conditions noted are these: Burkholderia cenocepacia; 07-34.

Substrate in data set [8]: CC(C)(O/N=C(\C(=O)N[C@@H]1C(=O)N2C(C(=O)[O-])=C(C[n+]3ccccc3)CS[C@H]12)c1csc(N)n1)C(=O)O
Particulars: Burkholderia cenocepacia; 07-34.

Substrate in data set [9]: CC1(C)S[C@@H]2[C@H](NC(=O)Cc3ccccc3)C(=O)N2[C@H]1C(=O)O
The conditions noted are these: Burkholderia cenocepacia; 07-34.

Substrate in data set [10]: CC1(C)S[C@@H]2[C@H](NC(=O)[C@H](C(=O)O)c3ccsc3)C(=O)N2[C@H]1C(=O)O
Particulars: Burkholderia cenocepacia; 07-34.

Substrate in data set [11]: CC1(C)S[C@@H]2[C@H](NC(=O)[C@H](N)c3ccccc3)C(=O)N2[C@H]1C(=O)O
The conditions noted are these: Burkholderia cenocepacia; 07-34.

Substrate in data set [12]: CCN1CCN(C(=O)N[C@@H](C(=O)N[C@@H]2C(=O)N3[C@@H]2SC(C)(C)[C@@H]3C(=O)O)c2ccccc2)C(=O)C1=O
Particulars: Burkholderia cenocepacia; 07-34.

Substrate in data set [13]: CO/N=C(\C(=O)N[C@@H]1C(=O)N2C(C(=O)O)=C(COC(C)=O)CS[C@H]12)c1csc(N)n1
Particulars: Burkholderia cenocepacia; 07-34.

Substrate in data set [14]: CO/N=C(\C(=O)N[C@@H]1C(=O)N2C(C(=O)O)=C(COC(N)=O)CS[C@H]12)c1ccco1
The conditions noted are these: Burkholderia cenocepacia; 07-34.

Substrate in data set [15]: CO/N=C(\C(=O)N[C@@H]1C(=O)N2C(C(=O)[O-])=C(C[N+]3(C)CCCC3)CS[C@H]12)c1csc(N)n1
Particulars: Burkholderia cenocepacia; 07-34.

Substrate in data set [16]: C[C@@H](O)[C@H]1C(=O)N2C(C(=O)O)=C(SCCNC=N)C[C@H]12
The conditions noted are these: Burkholderia cenocepacia; 07-34.

Substrate in data set [17]: C[C@@H](O)[C@H]1C(=O)N2C(C(=O)O)=C(S[C@@H]3CN[C@H](C(=O)N(C)C)C3)[C@H](C)[C@H]12
The conditions noted are these: Burkholderia cenocepacia; 07-34.

Substrate in data set [18]: C[C@H]1[C@H](NC(=O)/C(=N\OC(C)(C)C(=O)O)c2csc(N)n2)C(=O)N1S(=O)(=O)O
The conditions noted are these: Burkholderia cenocepacia; 07-34.

Substrate in data set [19]: CC(=O)OCC1=C(C(=O)O)N2C(=O)[C@@H](NC(=O)Cc3cccs3)[C@H]2SC1
Particulars: Burkholderia cenocepacia; 07-34. The source holds these as a separate data set.

Substrate in data set [20]: CC(C)(O/N=C(\C(=O)N[C@@H]1C(=O)N2C(C(=O)[O-])=C(C[n+]3ccccc3)CS[C@H]12)c1csc(N)n1)C(=O)O
Particulars: Burkholderia cenocepacia; 07-34. The source holds these as a separate data set.

Substrate in data set [21]: CC1(C)S[C@@H]2[C@H](NC(=O)Cc3ccccc3)C(=O)N2[C@H]1C(=O)O
Particulars: Burkholderia cenocepacia; 07-34. This is another data set of the same source.

Substrate in data set [22]: CC1(C)S[C@@H]2[C@H](NC(=O)[C@H](C(=O)O)c3ccsc3)C(=O)N2[C@H]1C(=O)O
Particulars: Burkholderia cenocepacia; 07-34. This is another data set of the same source.

Substrate in data set [23]: CC1(C)S[C@@H]2[C@H](NC(=O)[C@H](N)c3ccccc3)C(=O)N2[C@H]1C(=O)O
The conditions noted are these: Burkholderia cenocepacia; 07-34. This is another data set of the same source.

Substrate in data set [24]: CCN1CCN(C(=O)N[C@@H](C(=O)N[C@@H]2C(=O)N3[C@@H]2SC(C)(C)[C@@H]3C(=O)O)c2ccccc2)C(=O)C1=O
Particulars: Burkholderia cenocepacia; 07-34. This is another data set of the same source.

Substrate in data set [25]: CO/N=C(\C(=O)N[C@@H]1C(=O)N2C(C(=O)O)=C(COC(C)=O)CS[C@H]12)c1csc(N)n1
The conditions noted are these: Burkholderia cenocepacia; 07-34. This is another data set of the same source.

Substrate in data set [26]: CO/N=C(\C(=O)N[C@@H]1C(=O)N2C(C(=O)O)=C(COC(N)=O)CS[C@H]12)c1ccco1
The conditions noted are these: Burkholderia cenocepacia; 07-34. This is another data set of the same source.

Substrate in data set [27]: CO/N=C(\C(=O)N[C@@H]1C(=O)N2C(C(=O)[O-])=C(C[N+]3(C)CCCC3)CS[C@H]12)c1csc(N)n1
The conditions noted are these: Burkholderia cenocepacia; 07-34. This is another data set of the same source.

Substrate in data set [28]: C[C@@H](O)[C@H]1C(=O)N2C(C(=O)O)=C(SCCNC=N)C[C@H]12
Particulars: Burkholderia cenocepacia; 07-34. The source holds these as a separate data set.

Substrate in data set [29]: C[C@@H](O)[C@H]1C(=O)N2C(C(=O)O)=C(S[C@@H]3CN[C@H](C(=O)N(C)C)C3)[C@H](C)[C@H]12
Particulars: Burkholderia cenocepacia; 07-34. This is another data set of the same source.

Substrate in data set [30]: C[C@H]1[C@H](NC(=O)/C(=N\OC(C)(C)C(=O)O)c2csc(N)n2)C(=O)N1S(=O)(=O)O
Particulars: Burkholderia cenocepacia; 07-34. The source holds these as a separate data set.

In brackets after ≈: the same amount, converted by molar mass.

Usually MIC stands for the lowest concentration that inhibits growth of the organism. Lower therefore signals greater potency. The term Km denotes the substrate concentration at which the rate is half of its maximum. For orientation: kcat means the maximal rate divided by the concentration of active sites. As a reminder, the kcat/Km is the turnover number divided by the Michaelis constant.

As to `CC(C)(O/N=C(\C(=O)N[C@@H]1C(=O)N2C(C(=O)[O-])=C(C[n+]3ccccc3)CS[C@H]12)c1csc(N)n1)C(=O)O` [CEFTAZIDIME], the MIC in data set [1] turned out to be 4 µg/mL (≈ 7.32 µM); in data set [2], 32 µg/mL (≈ 58.5 µM); in data set [3] it was 16 µg/mL (≈ 29.3 µM); in data set [4], 0.25 µg/mL (≈ 0.457 µM); in data set [5] it was 1 µg/mL (≈ 1.83 µM); in data set [6] it was 0.5 µg/mL (≈ 0.915 µM).
As for `CO/N=C(\C(=O)N[C@@H]1C(=O)N2C(C(=O)O)=C(COC(N)=O)CS[C@H]12)c1ccco1` [CEFUROXIME], the MIC was 16 µg/mL (≈ 37.7 µM) in [1]; 512 µg/mL (≈ 1210 µM) in data set [2]; 512 µg/mL (≈ 1210 µM) in [3]; 32 µg/mL (≈ 75.4 µM) in [4]; 16 µg/mL (≈ 37.7 µM) in [5]; 8 µg/mL (≈ 18.9 µM) in [6].
On to `C[C@@H](O)[C@H]1C(=O)N2C(C(=O)O)=C(SCCNC=N)C[C@H]12` [IMIPENEM ANHYDROUS], for which the minimal inhibitory concentration (MIC) turned out to be 8 µg/mL (≈ 26.7 µM) in [1]; 16 µg/mL (≈ 53.4 µM) in [2]; 16 µg/mL (≈ 53.4 µM) in [3]; 8 µg/mL (≈ 26.7 µM) in data set [4]; 0.5 µg/mL (≈ 1.67 µM) in data set [5].
`CC1(C)S[C@@H]2[C@H](NC(=O)[C@H](C(=O)O)c3ccsc3)C(=O)N2[C@H]1C(=O)O` [TICARCILLIN]: the MIC in data set [1] was determined as 512 µg/mL (≈ 1330 µM); in data set [2], 512 µg/mL (≈ 1330 µM); in [3], 512 µg/mL (≈ 1330 µM); in [4], 512 µg/mL (≈ 1330 µM); in data set [5], 512 µg/mL (≈ 1330 µM); in data set [6], 4 µg/mL (≈ 10.4 µM).

B1: PenB class A beta-lactamase (Burkholderia cenocepacia), B8R6A5 (protein)
chain: MTYSSKRRTLLLAAATAPLVLTATACASRQAAAPDPATAAAAAAADAMAPAAAAATLADLERDAGGRLGVCAIDTASGRVIEHRAGERFPFCSTFKAMLSAAVLAQSVERPGLLQQRVKYTKADLVNYSPVSEKHVGAGMTVAALCEATIQYSDNSAANLLMKLIGGPSAVTAYARSIGDDAFRLDRWETELNTALPGDPRDTTTPAAMAASIRVLTLGDALPAAQRAQLVAWLRGNKVGDKRIRAGVPAGWTVGDKTGTGDYGTTNDAGVIWPTSRAPIVLAVYYTQTRADARAKDDVIASVARIVAQTFG
As to B1, the Michaelis-Menten constant (Km) in data set [7] was determined as 100 µM; in data set [8] it was 3000 µM; in data set [9] it was 25 µM; in data set [10] it was 60 µM; in [11], 100 µM; in [12], 10 µM. The Michaelis-Menten constant (Km) in data set [13] turned out to be 150 µM; in data set [14], 80 µM; in [15] it was 1000 µM; in data set [16] it was 60 µM; in data set [17], 2500 µM; in [18] it was 2500 µM. Also, the kcat in data set [7] was 300 s⁻¹; in [8], 1.5 s⁻¹; in data set [9], 130 s⁻¹; in data set [10], 15 s⁻¹; in data set [11], 70 s⁻¹; in data set [12], 5 s⁻¹. For the same molecule, the kcat in [13] worked out at 20 s⁻¹; in [14], 170 s⁻¹; in data set [15] it was 10 s⁻¹; in data set [16] it was 0.1 s⁻¹; in data set [17] it was 1 s⁻¹; in [18], 30 s⁻¹. Moreover, the kcat/Km in [19] came out at 3e+06 M⁻¹ s⁻¹; in data set [20], 500000 M⁻¹ s⁻¹; in data set [21] it was 5.2e+06 M⁻¹ s⁻¹; in data set [22] it was 250000 M⁻¹ s⁻¹; in data set [23], 700000 M⁻¹ s⁻¹; in [24], 500000 M⁻¹ s⁻¹. For the same molecule, the kcat/Km was 130000 M⁻¹ s⁻¹ in data set [25]; 2.1e+06 M⁻¹ s⁻¹ in [26]; 1e+07 M⁻¹ s⁻¹ in data set [27]; 2e+06 M⁻¹ s⁻¹ in data set [28]; 500 M⁻¹ s⁻¹ in data set [29]; 1e+07 M⁻¹ s⁻¹ in data set [30].
